Active and inactive are the calls of the source. No cut-off for these calls is given here.
Legend:
[1] = molecular target: T1, Protein cereblon/SWI/SNF-related matrix-associated actin-dependent regulator of chromatin subfamily A member 2 (Homo sapiens, UniProt P51531+Q96SW2); experiment: PROTAC activity at CRBN/SMARCA2 in human H322 cells harboring SMARCA4 mutant assessed as induction of SMARCA2 degradation at 0.1 uM in presence of pomalidomide by immunoblot analysis; assay type: cell-based
[2] = Half life in male CD-1 (ICR) mouse at 25 mg/kg, po measured up to 24 hrs by LC-MS/MS analysis; assay type: ADME, organism-based; conditions: in vivo
Outline: (§1)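 Single 25 mg/kg dose. IP vehicle was 5% DMSO/5% solutol/90% water at 1.25 mg/mL, final pH 4.39, clear solution. Oral vehicle was 0.5% methylcellulose/0.2% Tween 80 in water, opaque suspension. Plasma sampled at 0.25, 0.5, 1, 2, 4, 8 and 24 h. Plasma protein-precipitated with internal standard in acetonitrile, then LC-MS/MS. n = 3 mice per time point, mean.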

[3] = AUC (0 to infinity) in male CD-1 (ICR) mouse at 25 mg/kg, po measured up to 24 hrs by LC-MS/MS analysis; assay type: ADME, organism-based; conditions: in vivo; outline: as §1
[4] = Antitumor activity against human NCI-H2023 cells harboring SMARCA4 mutant xenografted in female athymic nude mouse assessed as tumor growth inhibition at 5 mg/kg, po administered once daily via gavage for 19 days relative to control; assay type: functional; conditions: NCI-H2023, 456 h, time 19 day, read-out: TGI
Outline: (§2)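 Cells (H1568 2 × 10^6, H2023 10 × 10^6, HCC515 5 × 10^6) in PBS:Matrigel 1:1, 200 μL, injected subcutaneously into flanks of 6–8-week-old females. Randomized at mean tumor volume 60 mm3 (H1568) or <200 mm3 (others). Dosed in 0.5% methylcellulose + 0.2–1% Tween-80, sonicated on ice. Caliper tumor volume and body weight tracked, mean ± SEM.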

[5] = tested on: HCC515; experiment: Antitumor activity against human HCC515 cells harboring SMARCA4 mutant xenografted in female athymic nude mouse assessed as tumor growth inhibition at 5 mg/kg, po administered once daily via gavage for 19 days relative to control; assay type: functional; conditions: HCC515, 456 h, time 19 day, read-out: TGI; outline: as §2
[6] = tested on: NCI-H2030; experiment: Antitumor activity against human NCI-H2030 cells harboring SMARCA4 mutant xenografted in female athymic nude mouse assessed as tumor growth inhibition at 5 mg/kg, po administered once daily via gavage for 17 days relative to control; assay type: functional; conditions: NCI-H2030, 408 h, time 17 day, read-out: TGI
Outline: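 10 × 10^6 H2030 cells in PBS:Matrigel 1:1, 200 μL, injected subcutaneously into flanks of 6–8-week-old females. Randomized at mean tumor volume <200 mm3. Oral gavage once daily in 10% DMSO, 40% PEG300, 1% Tween-80, 49% saline. Caliper tumor volume and body weight monitored, mean ± SEM.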

[7] = Toxicity in female athymic nude mouse xenografted with human HCC515 cells harboring SMARCA4 mutant assessed as change in body weight at 5 mg/kg, po administered once daily via gavage for 19 days relative to control; assay type: organism-based; conditions: in vivo, 456 h, time 19 day; outline: as §2
[8] = tested on: NCI-H2030; experiment: Synergistic antitumor activity against human NCI-H2030 cells harboring KRAS G12C mutant/SMARCA4 mutant assessed as inhibition of colony formation incubated for 8 days in presence of sotorasib by clonogenic growth assay; assay type: functional, cell-based; conditions: time 8.0 day
Outline: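 H2030 clonogenic assay over 8 days with 2-fold dilutions of sotorasib, test agent, or both. Crystal violet staining, total colony area normalized. Synergy scored as Bliss/Lowe consensus, >10 taken as synergy.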

[9] = tested on: NCI-H2030; experiment: Inhibition of ERK phosphorylation in human NCI-H2030 cells harboring KRAS G12C mutant/SMARCA4 mutant assessed as reduction in p-ERK level at 1.25 uM incubated for 48 hrs in presence of sotorasib by Western blotting analysis; assay type: cell-based
[10] = molecular target: T1, Protein cereblon/SWI/SNF-related matrix-associated actin-dependent regulator of chromatin subfamily A member 2; experiment: PROTAC activity at CRBN/SMARCA2 in human H322 cells harboring SMARCA4 mutant assessed as induction of SMARCA2 degradation at 1 uM in presence of Gen-1 by immunoblot analysis; assay type: cell-based
[11] = molecular target: T1, Protein cereblon/SWI/SNF-related matrix-associated actin-dependent regulator of chromatin subfamily A member 2; experiment: PROTAC activity at CRBN/SMARCA2 in CRBN knockout human H322 cells harboring SMARCA4 mutant assessed as induction of SMARCA2 degradation at 1 uM by immunoblot analysis; assay type: cell-based
[12] = molecular target: Transcriptional coactivator YAP1 (Homo sapiens) (UniProt P46937); experiment: Induction of YAP1 phosphorylation at S109 residue in human H322 cells harboring SMARCA4 mutant at 1 uM incubated for 96 hrs by immunoblot analysis; assay type: cell-based; conditions: filed as activator
Sequence of Transcriptional coactivator YAP1 (Homo sapiens) (P46937 whole entry): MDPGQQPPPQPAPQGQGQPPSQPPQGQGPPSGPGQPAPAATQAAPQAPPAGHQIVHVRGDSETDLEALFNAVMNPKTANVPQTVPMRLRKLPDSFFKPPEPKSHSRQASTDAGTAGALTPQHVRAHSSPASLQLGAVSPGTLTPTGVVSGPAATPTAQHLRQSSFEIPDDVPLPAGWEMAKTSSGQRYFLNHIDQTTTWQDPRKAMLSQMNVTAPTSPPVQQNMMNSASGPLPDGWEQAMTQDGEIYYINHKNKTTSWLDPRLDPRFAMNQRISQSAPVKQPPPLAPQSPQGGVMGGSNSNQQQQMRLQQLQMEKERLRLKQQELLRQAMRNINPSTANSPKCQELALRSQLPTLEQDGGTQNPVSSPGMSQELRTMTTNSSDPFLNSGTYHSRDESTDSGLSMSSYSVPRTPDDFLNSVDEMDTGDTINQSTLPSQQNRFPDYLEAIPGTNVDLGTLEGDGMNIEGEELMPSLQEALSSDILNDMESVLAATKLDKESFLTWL

[13] = Drug metabolism in mouse liver microsomes assessed as Mono-oxygenation and hydrogenation mediated M1 metabolite formation at 10 uM incubated for 60 mins by LC-UV-HRMS analysis; assay type: ADME, Microsome; conditions: 1 h
Outline: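 Compound at 10 μM incubated with mouse liver microsomes at 37 °C for 60 min. Metabolites detected by LC-UV-HRMS, structures proposed from MS and MS2 data, and each metabolite given as a percentage.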

[14] = Drug concentration in C57BL/6 mouse plasma at 80 mg/kg, po administered once daily for 3 days and measured at 24 hrs post last dose; assay type: ADME, organism-based; conditions: time 3 day
Outline: (§3)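 Oral dosing once daily for 3 days: 5–80 mg/kg in C57BL/6 mice, 10–80 mg/kg in CrbnI391V mice. Euthanized 24 h after last dose. Plasma drug level measured. Spleen SMARCA2 by Western blot against actin loading control, relative to vehicle.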

[15] = Antitumor activity against human NCI-H1568 cells harboring SMARCA4 mutant xenografted in female athymic nude mouse assessed as tumor growth inhibition at 40 mg/kg, po administered once daily via gavage for 13 days relative to control; assay type: functional; conditions: NCI-H1568, 312 h, time 13 day, read-out: TGI; outline: as §2
[16] = Drug concentration in CRBN I391V mutant mouse plasma at 80 mg/kg, po administered once daily for 3 days and measured at 24 hrs post last dose; assay type: ADME, organism-based; conditions: time 3 day; outline: as §3
[17] = In vivo PROTAC activity at CRBN I391V mutant/SMARCA2 in mouse assessed as SMARCA2 degradation in spleen at 80 mg/kg, po administered once daily for 3 days and measured at 24 hrs post last dose by Western blotting analysis relative to control; assay type: functional; conditions: time 3 day
Outline: (§4)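 CrbnI391V mice given 10, 20, 40 or 80 mg/kg or vehicle orally once daily for 3 days. Euthanised 24 h after the last dose. Spleen SMARCA2 measured by Western blot with actin as loading control, relative to vehicle. Plasma drug level measured at the same time.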

[18] = In vivo PROTAC activity at CRBN I391V mutant/SMARCA2 in mouse assessed as SMARCA2 degradation in spleen at 10 to 80 mg/kg, po administered once daily for 3 days and measured at 24 hrs post last dose by Western blotting analysis relative to control; assay type: functional; conditions: dose 10-80 mg/kg, time 3 day; outline: as §4
[19] = Toxicity in immunocompromised mouse xenografted with human NCI-H1568 cells assessed as drug tolerance at 80 mg/kg, administered once daily for 21 days; assay type: organism-based; conditions: in vivo, 504 h, time 21 day

Row | SMILES | Activity [1] | t1/2 [2] [h] | AUC [3] [ng·h/mL] | inhibition in vivo at 5 mg/kg [4] [%] | inhibition in vivo at 5 mg/kg [5] [%] | inhibition in vivo at 5 mg/kg [6] [%] | Activity [7] [%] | Activity [8] | inhibition [9] | Activity [10] | Activity [11] | Activity [12] | Drug metabolism [13] | concentration at 72 h [14] [nM] | inhibition in vivo at 40 mg/kg [15] [%] | concentration at 72 h [16] [nM] | Activity [17] [%] | Activity [18] [%] | Activity [19]
1 | Nc1nnc(-c2ccccc2O)cc1N1CCN(Cc2ccc(N3CCN(CCOc4cccc5c4C(=O)N(C4CCC(=O)NC4=O)C5=O)CC3)c(F)c2)CC1 (centres undefined) | inactive | 6 | 5122 | 62.5 | 48.8 | 93.4 | < 20 | Active | Active | – | – | – | – | – | – | – | – | – | –
2 | Nc1nnc(-c2ccccc2O)cc1N1CCN(Cc2ccc(N3CCC(CN4CCN(c5ccc6c(c5)C(=O)N(C5CCC(=O)NC5=O)C6=O)CC4)CC3)c(F)c2)CC1 (centres undefined) | – | – | – | – | – | – | – | – | – | inactive | inactive | Active | metabolite_detected | 1880 | 27.6 | 2450 | 81 | 11 | Non-toxic

Reference: ChEMBL document CHEMBL6134900 (J Med Chem, 2025)
